The list is not random: actives were taken first. Their share in the collection is about 0.94%.
NPR2 activator – GC-B (human) receptor activation. HEK293-GC-B cells, CNP EC30, cGMP TR-FRET; 0% at EC30 CNP, 100% saturating CNP. activation, % at 10 µM. 370,000 tested, 0.11% active. AID 1920062;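 active means activation at 10 µM reaching about 35% in either raw or pattern-adjusted values, limit read from the data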
GalR3 antag – antagonists of human GalR3. O60755. HEK293 GalR3-CNG cAMP membrane potential fluorescence; galR3 body fused to GalR1 C-terminus. inhibition, % at 3 µM. 360,000 tested, 0.44% active;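 active means inhibition above the screen-wide average plus 3 SD, cut at about 13% in these data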;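 further: forskolin and galanin both at EC90 stimulate the cells; cAMP rise reported by CNG channel membrane potential dye signal; 0% = forskolin plus galanin with DMSO and 100% = forskolin alone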
GC-A act – GC-A (human) enzyme activation | HEK293 GC-A cells, cGMP TR-FRET, EC30 ANP; 0% at EC30 ANP, 100% saturating ANP | activation, % at 10 µM | 370,000 tested, 0.14% active | AID 1671463; in the data active means activation above about 40%
Arrestin-AP2 inh – human beta-arrestin and AP2 interaction inhibition; FITC-arrestin peptide / GST-AP2 beads, flow cytometry; AP2 beta2 appendage carries R879A mutation; AID 504490; 340,000 tested, 0.31% active; inhibition, % at 10 µM;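 active means inhibition above a set limit, near 3 SD of compounds lacking own fluorescence, cut at about 54% in these data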;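 further: plate controls were DMSO wells for no effect and 5 µM unlabelled arrestin peptide for full effect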
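Assay system: GST-AP2 R879A bound to glutathione beads, E. coli-expressed; Medium: PBS with 0.05% Tween 20 and 0.1% BSA; Also added: fluorescein-tagged arrestin peptide at 50 nM final; Timing: 12 min plus 1 h, RT; Measured by: flow cytometry, FL1 (488/535 nm); Evaluation: percent drop in bead-associated FITC signal.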
GalR3 antag conf – confirmation of human galanin receptor 3 antagonists; shares compounds with GalR3 antag; HEK293 GalR3 CNG cAMP biosensor, membrane potential fluorescence; galR3 fused to GalR1 carboxy tail; challenged with forskolin and galanin at EC90; inhibition, % at 3 µM; 1,600 tested, 59% active; AID 652245;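 active means inhibition above the primary screen's cutoff, the mean inhibition of all screened compounds plus 3 SD, cut at about 13% in these data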;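 further: 0% = forskolin plus galanin and 100% = forskolin alone with DMSO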
HEK-CNG parental – parental cell agonism counter-screen for GalR3 antagonists; shares compounds with GalR3 antag; HEK293-CNG parental cells, cAMP membrane potential fluorescence; normalised: DMSO wells 0%, forskolin wells 100%; activation, % at 3 µM; 1,600 tested, 10% active; in the data active means activation above about 1.3%
Numbers without * were called inactive.

Screening Cc1cccc(NC(=O)c2ccc(Cl)c(S(=O)(=O)N3CCc4ccccc43)c2)n1 returned NPR2 activator 1, GalR3 antag -2, GC-A act -5 and Arrestin-AP2 inh -3.
For CCCCS(=O)(=O)N1CCCc2nc(-c3ccc(Br)cc3)ccc21 the results were NPR2 activator 3, GalR3 antag -1 and GC-A act 7.
COC(=O)[C@]12C[C@H](CC(=O)NCCC(C)C)C(=O)N(Cc3ccc(Cl)cc3Cl)C1=C[C@H](COCc1ccccc1)O[C@@H]2C was read as NPR2 activator 0 and GC-A act -2.
CC(Oc1ccc(Br)cc1)C(=O)N1CCN(c2ccccn2)CC1 (centres undefined) was read as NPR2 activator -4, GalR3 antag -3, GC-A act -4 and Arrestin-AP2 inh 6.
`COc1cc(/C=N/N=C(N)N)ccc1OCc1ccc(Cl)cc1` gave NPR2 activator -5, GalR3 antag 92*, GC-A act -5, Arrestin-AP2 inh 5, GalR3 antag conf 45* and HEK-CNG parental 1.8*.
COC(=O)[C@]12C[C@H](CC(=O)N3CCSCC3)C(=O)N(CCc3ccc(OC)c(OC)c3)C1=C[C@H](COCc1ccccc1)O[C@@H]2C was read as NPR2 activator 6 and GC-A act 3.
For Cc1onc(-c2c(F)cccc2Cl)c1-c1ncc(-c2ccc(Cl)cc2)o1 the results were NPR2 activator -6, GalR3 antag 2 and GC-A act 0.
Screening CC1(C)CC(=O)C2=C(C1)Nc1ccccc1NC2c1cccs1 (centres undefined) returned NPR2 activator -1, GalR3 antag -3, GC-A act 0 and Arrestin-AP2 inh -1.
CC(C)n1c(=S)[nH]c2scc(-c3cccs3)c2c1=O was read as NPR2 activator -5, GalR3 antag 13*, GC-A act -23, Arrestin-AP2 inh 6, GalR3 antag conf 2 and HEK-CNG parental 0.
COc1ccc(/C=C/C2=NNC(=O)CC2)cc1 was read as NPR2 activator -5, GalR3 antag 15*, GC-A act 0, Arrestin-AP2 inh 1, GalR3 antag conf 9 and HEK-CNG parental 0.
Screening O=C(c1ccc(CNS(=O)(=O)c2ccccc2)cc1)N1CCN(Cc2ccccc2)CC1 returned NPR2 activator -5, GalR3 antag 21*, GC-A act -6, Arrestin-AP2 inh -12, GalR3 antag conf 10 and HEK-CNG parental 0.
For COc1cc2c(cc1OC)-c1cc(N3CCCCCC3)nc(=O)n1CC2 the results were NPR2 activator 2, GalR3 antag 50*, GC-A act 7, Arrestin-AP2 inh 18, GalR3 antag conf 14* and HEK-CNG parental 1.
Screening CC(=O)N1CCN(c2ccc(NC(=S)NC(=O)COc3ccc(C(C)(C)C)cc3)cc2)CC1 returned NPR2 activator -2, GalR3 antag 30*, GC-A act -3, Arrestin-AP2 inh 9, GalR3 antag conf 95* and HEK-CNG parental -1.
For CC1CCCCN1C(=O)c1ccc(CNC(=O)c2cccc(Br)c2)cc1 (centres undefined) the results were NPR2 activator -8 and GC-A act 0.
`Cc1cc(-c2cn3ccccc3n2)c(C)n1-c1ccccc1` gave NPR2 activator 2, GalR3 antag 13*, GC-A act 1, Arrestin-AP2 inh 4, GalR3 antag conf 4 and HEK-CNG parental 0.
For CCn1nc(C(=O)NNC(=O)CCOc2cc(C)ccc2C)c2ccccc2c1=O the results were NPR2 activator -4, GalR3 antag -4, GC-A act -5 and Arrestin-AP2 inh -24.
Screening COc1ccc(C(=O)Nc2ccc(N3CCN(C)CC3)cc2)cc1 returned NPR2 activator -1, GalR3 antag -8, GC-A act -4 and Arrestin-AP2 inh 42.
`COc1cc(C(Nc2ccc(S(=O)(=O)NCC3CCCO3)cc2)C(=O)NC(C)(C)C)cc(OC)c1OC` (centres undefined) gave NPR2 activator -6, GalR3 antag 16*, GC-A act -2, Arrestin-AP2 inh 3, GalR3 antag conf 10 and HEK-CNG parental 0.
For CSc1nsc2nc(=O)c(/C=C3\C(C)=Nc4ccccc43)c(N)n12 the results were NPR2 activator -1, GalR3 antag 13*, GC-A act -5, Arrestin-AP2 inh -12, GalR3 antag conf 3 and HEK-CNG parental 0.
Screening CCCCCCCCN1C(=O)[C@@H](CC(=O)NCc2ccc(C)o2)C[C@@]2(C(=O)OC)C1=C[C@H](C1CCCC1)O[C@@H]2C returned NPR2 activator 10, GalR3 antag -7 and GC-A act -6.
`COCCN(Cc1cc2cc(C)ccc2[nH]c1=O)S(=O)(=O)c1ccc(Cl)cc1` gave NPR2 activator -6, GalR3 antag 73*, GC-A act 2, Arrestin-AP2 inh -2, GalR3 antag conf 4 and HEK-CNG parental 0.
CC(=O)c1ccc(NC(=O)c2ccc(C)c(S(=O)(=O)N3CCOCC3)c2)cc1 was read as NPR2 activator 3, GalR3 antag -6, GC-A act 7 and Arrestin-AP2 inh 13.
For O=S(=O)(c1ccc2c(c1)OCCO2)N1CCN(c2ncnc3sccc23)CC1 the results were NPR2 activator -2, GalR3 antag 100*, GC-A act -6, Arrestin-AP2 inh 8, GalR3 antag conf 111* and HEK-CNG parental 0.
COc1ccc(C(O)c2nc3ccccc3n2C)cc1OC (centres undefined) was read as NPR2 activator 3, GalR3 antag 95*, GC-A act 2, Arrestin-AP2 inh 5, GalR3 antag conf 33* and HEK-CNG parental 0.
Cc1nn(C)c(Nc2ccc(Br)cc2)c1Br was read as NPR2 activator -9, GalR3 antag 49*, GC-A act -5, Arrestin-AP2 inh -3, GalR3 antag conf 86* and HEK-CNG parental -1.
`N/C(=N\OC(=O)c1cccc(Cl)c1)c1cccnc1` gave NPR2 activator -3, GC-A act 0, Arrestin-AP2 inh 16, GalR3 antag conf 8 and HEK-CNG parental 1.
For COc1ccc(C)cc1NC(=O)c1ccc(NS(=O)(=O)c2cccc3cccnc23)cc1 the results were NPR2 activator -29, GalR3 antag 51*, GC-A act -46, Arrestin-AP2 inh 31, GalR3 antag conf 85* and HEK-CNG parental 0.
